In ChEMBL document CHEMBL3352086, “Structure-based design and development of functionalized Mercaptoguanine derivatives as inhibitors of the folate biosynthesis pathway enzyme 6-hydroxymethyl-7,8-dihydropterin pyrophosphokinase from Staphylococcus aureus” (J Med Chem, 2014):
Calls of active or inactive are those of the source. The rule behind the calls is not given here.

Key:
[1] = target: T1, 2-amino-4-hydroxy-6-hydroxymethyldihydropteridin e pyrophosphokinase (Staphylococcus aureus, UniProt X5EH84); assay: Binding affinity to Staphylococcus aureus recombinant HPPK by surface plasmon resonance analysis
T1 sequence (X5EH84 whole entry): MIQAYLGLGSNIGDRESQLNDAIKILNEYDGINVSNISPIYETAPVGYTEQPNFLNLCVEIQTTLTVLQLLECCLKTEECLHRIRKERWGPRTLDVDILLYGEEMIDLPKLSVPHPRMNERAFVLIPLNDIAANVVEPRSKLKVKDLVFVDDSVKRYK
Outline: (§1)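 Ni/NHS-EDC capture-coupled on an NTA chip (SaHPPK loaded at 225 μg mL⁻¹, ~5400 RU; EcDHPS at 80 μg mL⁻¹, ~7200 RU), with a USP7 control surface. Analytes were 3-fold serially diluted, with 30 s contact at 60 μL min⁻¹ and 60 s dissociation, in duplicate or more. Responses were double-referenced and equilibrium responses fit to a 1:1 steady-state model.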

[2] = target: T1, 2-amino-4-hydroxy-6-hydroxymethyldihydropteridin e pyrophosphokinase; assay: Binding affinity to Staphylococcus aureus recombinant HPPK by surface plasmon resonance analysis in presence of ATP; outline: as §1
[3] = target: T2, Dihydropteroate synthase (Bacteria, UniProt P0AC13); assay: Binding affinity to Escherichia coli DHPS by surface plasmon resonance analysis; outline: as §1
T2 sequence (P0AC13 whole entry): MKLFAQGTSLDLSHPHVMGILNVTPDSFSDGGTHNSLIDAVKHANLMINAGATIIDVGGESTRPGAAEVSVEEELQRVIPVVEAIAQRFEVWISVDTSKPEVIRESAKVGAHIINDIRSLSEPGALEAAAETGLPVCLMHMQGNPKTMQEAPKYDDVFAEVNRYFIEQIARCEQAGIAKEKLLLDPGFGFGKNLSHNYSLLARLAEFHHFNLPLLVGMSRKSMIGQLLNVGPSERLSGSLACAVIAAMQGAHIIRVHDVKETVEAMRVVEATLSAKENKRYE

[4] = target: T1, 2-amino-4-hydroxy-6-hydroxymethyldihydropteridin e pyrophosphokinase; assay: Inhibition of Staphylococcus aureus HPPK after 20 mins by luciferase reporter gene assay
Outline: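 Kinase-Glo ATP-depletion assay: HPPK 0.4 ng μL⁻¹ with 0.3 μM pterin and 0.2 μM ATP in 100 mM Tris-HCl pH 8.5, 10 mM MgCl₂, 0.01% BSA, 0.01% Tween 20, 10 mM β-mercaptoethanol. Compound added from 50% DMSO solution; 20 min at room temperature, then stopped with Kinase-Glo reagent and luminescence read 10 min later. Triplicates; IC50 from sigmoidal dose–response fit.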

[5] = target: T3, 2-amino-4-hydroxy-6-hydroxymethyldihydropteridin e pyrophosphokinase (Staphylococcus aureus) (UniProt X5EH84); assay: Binding affinity to Staphylococcus aureus HPPK in presence of ATP by NMR spectroscopy
T3 sequence (whole entry): T1 sequence (X5EH84 whole entry)

[6] = target: T3, 2-amino-4-hydroxy-6-hydroxymethyldihydropteridin e pyrophosphokinase (Staphylococcus aureus); assay: Binding affinity to Staphylococcus aureus HPPK in presence of AMPCPP by 2D 15N HSQC NMR spectroscopy
Outline: (§2)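 ¹⁵N-labelled SaHPPK was expressed in E. coli BL21(DE3) in minimal medium with ¹⁵N ammonium chloride. 2D ¹⁵N HSQC spectra used ~120 μM SaHPPK in 50 mM HEPES pH 8 with 10 mM Mg²⁺ and saturating AMPCPP. Ligand was titrated to saturation from a 50 mM DMSO-d₆ stock, and binding was tracked by backbone amide chemical shift perturbations.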

[7] = target: T3, 2-amino-4-hydroxy-6-hydroxymethyldihydropteridin e pyrophosphokinase (Staphylococcus aureus); assay: Binding affinity to Staphylococcus aureus HPPK in presence of AMPCPP by NMR spectroscopy; outline: as §2
[8] = target: T3, 2-amino-4-hydroxy-6-hydroxymethyldihydropteridin e pyrophosphokinase (Staphylococcus aureus); assay: Binding affinity to Staphylococcus aureus HPPK in absence of ATP by NMR spectroscopy
[9] = target: T1, 2-amino-4-hydroxy-6-hydroxymethyldihydropteridin e pyrophosphokinase; assay: Binding affinity to Staphylococcus aureus HPPK by isothermal calorimetry

Structure (SMILES)	Kd [1] [µM]	Kd [2] [µM]	Kd [3] [µM]	IC50 [4] [µM]	Activity [5]	Activity [6]	Activity [7]	Activity [8]	Kd [9] [µM]
COc1ccc(CCSc2nc3c(=O)[nH]c(N)nc3[nH]2)cc1	73.5	7.8	14.2	–	–	–	–	–	–
Nc1nc2nc(SCC(=O)c3ccccc3)[nH]c2c(=O)[nH]1	10.3	1.4	3.9	–	–	–	–	–	–
Nc1nc2[nH]c(SCC(=O)c3ccc(-c4ccccc4)cc3)nc2c(=O)[nH]1	21.5	0.81	8.4	–	–	–	–	–	–
N#Cc1ccc(CSc2nc3nc(N)[nH]c(=O)c3[nH]2)cc1	11.1	0.66	12.3	–	–	–	–	–	–
Nc1nc2[nH]c(SCc3ccccc3F)nc2c(=O)[nH]1	4.3	0.45	8.5	24.9	–	–	–	–	–
Nc1nc2[nH]c(SCc3ccccc3C(F)(F)F)nc2c(=O)[nH]1	7.26	2.81	9.74	–	–	–	–	–	–
COc1ccc(C(=O)CSc2nc3nc(N)[nH]c(=O)c3[nH]2)cc1	76.6	1.09	3.9	–	Active	Active	Active	inactive	–
Nc1nc2[nH]c(S)nc2c(=O)[nH]1	10.8	12.6	76.2	41	–	–	–	–	11
CC(Sc1nc2nc(N)[nH]c(=O)c2[nH]1)C(=O)c1ccccc1 (stereo not drawn)	7.5	1.8	8.2	–	–	–	–	–	–
Nc1nc2[nH]c(SCc3ccccc3)nc2c(=O)[nH]1	13.5	1.79	43.9	–	–	–	–	–	–
CC(=O)CSc1nc2c(=O)[nH]c(N)nc2[nH]1	42.7	1.85	7.8	–	–	–	–	–	–
COc1ccccc1C(=O)CSc1nc2nc(N)[nH]c(=O)c2[nH]1	21.7	2.8	1.6	–	–	–	–	–	–
